Rows were chosen to be rich in hits. Some 3.7% of all compounds tested hit in one or more screens of this group.
E-selectin induc: induces E-selectin expression in human endothelial cells. HUVEC E-selectin immunofluorescence imaging; normalized: neutral wells 0, TNF-alpha wells 100. P16581. activation, % at 7.58 µM. AID 686992. 260,000 tested, 0.37% active;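 active = mean E-selectin-positive cell signal at least 10% of the positive control, reached in at least 60% of replicates, without over 20% cell loss; inconclusive = no rule given, readout overlaps actives, possibly toxicity-flagged; inactive = the rest, including those meeting only one limit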
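System: HUVEC / Compound: single concentration / Signal: immunofluorescence imaging / Read-out: percent E-selectin-positive cells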
F508del corr: CFTR F508del correction in bronchial cells | CFBE cells, YFP halide quenching; stimulated with forskolin plus potentiator P3; % fluorescence drop versus neutral controls | activity (quench increase), % at 7.58 µM | 350,000 tested, 0.36% active | AID 720511;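 active = mean added fluorescence quench of at least 8% versus neutral control, with both replicates also reaching 8%; inconclusive = only one of the mean or replicate conditions met; inactive = mean below 8% and not both replicates reaching 8%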;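 note: cells transiently co-express mutant CFTR-F508del with the halide-sensitive YFP; corrector assay measuring rescue of mutant channel to the surface after 24 h compound exposure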
FGF22 binding: FGF22 (human) thermal shift binding; Q9HCT0; recombinant FGF22 thermal shift, SYPRO orange fluorescence; percent of sucrose octasulfate shift, DMSO zero; activity (Tm shift, normalised), % at 9.99 µM; 340,000 tested, 1.5% active;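 active = mean Tm shift, scaled 0 neutral to 100 positive control, at about 1.3% or above, every replicate too, limit read from the data; inconclusive = no clear call, values can overlap the other calls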
DENV2 CPE rescue: protects cells from dengue virus 2 cytopathic effect; DENV2-infected cells, cytopathic effect rescue, plate reader; CPE inhibition, % at 9.99 µM; 350,000 tested, 1.7% active; in the data active = CPE inhibition above about 20%, passing the limit was not always enough; inconclusive = no clear call, values can overlap the other calls; tested in BHK-21 cells
ERAP1 inh: ERAP1 (human) enzyme inhibition; inhibition, % at 10.7 µM; recombinant ERAP1, Leu-AMC fluorescence, 60 min; Q9NZ08; 340,000 tested, 0.15% active;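 active = mean replicate inhibition of at least 30%, or all replicates individually reaching that 30% level; inactive = mean below 30% and not every replicate reaching it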
Target sequence (Q9NZ08 whole entry, looked up): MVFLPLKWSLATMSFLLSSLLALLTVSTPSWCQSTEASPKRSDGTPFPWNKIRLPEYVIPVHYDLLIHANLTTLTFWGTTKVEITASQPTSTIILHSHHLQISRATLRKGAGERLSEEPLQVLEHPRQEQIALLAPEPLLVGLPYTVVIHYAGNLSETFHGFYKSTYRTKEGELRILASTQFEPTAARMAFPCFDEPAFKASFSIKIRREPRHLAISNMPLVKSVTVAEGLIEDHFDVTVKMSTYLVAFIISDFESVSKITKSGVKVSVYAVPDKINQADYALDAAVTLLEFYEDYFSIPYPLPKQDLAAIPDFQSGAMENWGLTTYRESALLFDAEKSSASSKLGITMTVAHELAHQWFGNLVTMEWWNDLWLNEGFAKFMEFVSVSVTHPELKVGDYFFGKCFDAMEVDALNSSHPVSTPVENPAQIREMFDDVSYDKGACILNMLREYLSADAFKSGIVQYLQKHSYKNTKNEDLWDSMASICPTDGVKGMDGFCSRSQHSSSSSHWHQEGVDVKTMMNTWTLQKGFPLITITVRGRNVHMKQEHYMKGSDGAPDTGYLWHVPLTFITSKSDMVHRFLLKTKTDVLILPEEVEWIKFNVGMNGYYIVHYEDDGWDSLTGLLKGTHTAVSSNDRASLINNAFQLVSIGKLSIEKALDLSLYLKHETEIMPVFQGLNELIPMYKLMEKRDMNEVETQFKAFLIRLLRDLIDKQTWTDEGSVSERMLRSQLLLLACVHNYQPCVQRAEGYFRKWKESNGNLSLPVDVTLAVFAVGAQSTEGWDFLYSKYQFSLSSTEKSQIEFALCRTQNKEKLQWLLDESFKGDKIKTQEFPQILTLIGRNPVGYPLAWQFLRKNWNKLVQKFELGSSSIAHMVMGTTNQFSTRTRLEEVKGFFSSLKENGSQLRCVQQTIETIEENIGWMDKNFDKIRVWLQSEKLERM
A number is an active result; - = inactive; ? = inconclusive; . = not tested or not shown; + = active, no number.

SMILES	E-selectin induc	F508del corr	FGF22 binding	DENV2 CPE rescue	ERAP1 inh
COc1ccc(C#Cc2ccc([C@@H]3[C@@H](CO)N4CCCCN(C(=O)Cc5ccncc5)C[C@H]34)cc2)cc1	-	-	-	-	-
COc1ccc(CN2C(=O)NC(=O)/C(=C/c3ccc(OC)c(OC)c3OC)C2=O)cc1	-	-	-	-	-
O=S1(=O)CCN(CCc2c[nH]c3ccccc23)CC1	-	-	43	-	-
N#Cc1cccc(-c2ccc([C@@H]3[C@H]4CN(C(=O)Cc5ccncc5)CCCCN4[C@H]3CO)cc2)c1	-	-	-	-	-
O=C(Cc1ccccc1)N1CCCCN2[C@H](CO)[C@H](c3ccc(C#Cc4ccccc4)cc3)[C@@H]2C1	-	-	-	-	-
CN(C)CC1CCCCC1OC(=O)Cc1ccc(Cl)c([N+](=O)[O-])c1 (stereo unspecified)	50	-	-	-	-
O=c1[nH]c(=O)n(C2CCCCC2)c(O)c1/C=N/N1CCCCC1c1cccnc1 (stereo unspecified)	-	-	-	-	-
CC1(CCO)CC(C)(CCc2ccccc2)OO1 (stereo unspecified)	.	-	-	-	-
CCOP(=O)(C#Cc1ccccc1)C(O)c1ccc(Br)cc1 (stereo unspecified)	-	10	-	-	.
NC(=S)/N=C/c1c(O)[nH]c(=O)[nH]c1=O	.	-	43	-	-
COC(=O)[C@H]1[C@H](CO)[C@H]2Cn3c(ccc(-c4cccc(F)c4)c3=O)[C@@H]1N2Cc1ccncc1	-	-	-	-	-
C/C=C/c1ccc(C2[C@H]3CNC[C@@H]2N3CC2CC2)cc1 (stereo partly specified)	-	-	.	-	-
O=C(Cc1ccccc1)N1CCCCN2[C@H](C1)[C@H](c1ccc(-c3ccccc3)cc1)[C@@H]2CO	-	-	-	-	.
CCOP(=O)(OCC)c1cccc(O)c1	.	-	45	-	-
CCCCCCn1c(=O)c(C(=O)Nc2cnccn2)c(O)c2ccccc21	.	-	43	-	-
CCCN1[C@@H]2Cn3c(cccc3=O)[C@H]1[C@@H](C(=O)N(C)C)[C@@H]2CO	-	.	-	-	-
N#Cc1cccc(-c2ccc([C@H]3[C@@H](CO)N4CCCCN(C(=O)Cc5ccccc5)C[C@@H]34)cc2)c1	-	-	-	-	-
O=C(Cc1ccccn1)N1CCCCN2[C@@H](CO)[C@@H](c3ccc(-c4ccccc4F)cc3)[C@@H]2C1	-	-	-	-	-
COC(=O)[C@@H]1[C@@H](CO)[C@@H]2Cn3c(ccc(-c4cccnc4)c3=O)[C@H]1N2CCc1ccccc1	-	-	-	-	-
Cc1ccccc1N	.	-	-	-	-
O=C(Cc1ccccc1)N1C[C@@H]2[C@H](c3ccccc31)[C@H](CO)N2Cc1ccccc1	-	-	-	?	-
Cc1ccc(N)c(C)c1	.	-	-	82	-
CCN1CCC(N(C)C2CCCCC2)CC1	-	-	-	-	-
C[N+]1(C)C2CCC1CC(OC(=O)C(CO)c1ccccc1)C2 (stereo unspecified)	-	-	43	-	-
Cc1cccc(OP(N)(N)=O)c1C	-	-	43	-	-
SMILES	E-selectin induc	F508del corr	FGF22 binding	DENV2 CPE rescue	ERAP1 inh
O=c1ccc2cc(O[C@@H]3O[C@@H](CO)[C@H](O)[C@@H](O)[C@@H]3O)c(O)cc2o1	-	-	-	-	+
C=CCN1C(=S)N[C@@H]2c3ccccc3O[C@@]1(C)[C@@H]2C(=O)OCC	.	-	-	-	-
CC(C)C[C@@H]1COc2cccc(N3CCN(C)CC3)c2S(=O)(=O)N1	-	12	-	-	.
COc1ccc(-c2ccc(OC)c(OC)c2OC)cc1	.	12	-	-	-
COC(=O)[C@@H]1[C@@H](CO)[C@@H]2Cn3c(ccc(-c4ccccc4F)c3=O)[C@H]1N2C(C)=O	-	-	-	-	-
CC[N+](C)(CC)CCCCOc1ccc2c(c1)C(=O)c1cc(OCCCC[N+](C)(CC)CC)ccc1-2	.	-	-	-	68
Oc1cccc2nc3ccccc3nc12	.	-	-	111	-
O=C(O)[C@@H]1[C@@H](CO)[C@@H]2Cn3c(ccc(-c4ccncc4)c3=O)[C@H]1N2C(=O)C1CCCCC1	-	-	-	-	-
CCN1CCC(NCC2CCCCC2)CC1	.	-	-	32	-
C[C@H]1C[C@@H](C)C(=O)[C@@H]([C@H](O)CC2CC(=O)NC(=O)C2)C1	.	-	-	124	-
C=CCNC(=S)/N=C/c1c(O)[nH]c(=O)[nH]c1=O	.	-	-	-	-
N#CC1=C(N)Oc2c(c(=O)oc3ccccc23)C1c1ccc([N+](=O)[O-])o1 (stereo unspecified)	-	-	43	-	-
CC=Cc1ccc2n(c1=O)C[C@H]1[C@H](CO)[C@@H](C(=O)OC)[C@@H]2N1S(=O)(=O)c1cccc(C)c1 (mixture of isomers)	-	.	-	-	-
C=C(C)CC1(CC)C(=O)NC(=S)NC1=O	-	-	44	-	-
CC(C)(Cl)[N+](=O)[O-]	.	-	-	130	-
C=CCC1(CC)C(=O)NC(=S)NC1=O	-	-	-	?	-
O=C(Cc1ccccn1)N1CCCCN2[C@@H](CO)[C@@H](c3ccc(-c4ccccc4)cc3)[C@@H]2C1	-	-	-	-	-
O=c1[nH]c(=O)n(-c2cccc3ccccc23)c(O)c1/C=N/N1CCCCC1c1cccnc1 (stereo unspecified)	-	8.0	-	-	-
COC(=O)[C@@H]1[C@@H](CO)[C@@H]2Cn3c(ccc(-c4cccc(F)c4)c3=O)[C@H]1N2Cc1cccnc1	-	-	-	-	-
COc1ccc(OC(=O)N(C)C[C@H]2OCc3ccccc3-c3c(n(C)c4ccccc34)C(=O)N([C@H](C)CO)C[C@@H]2C)cc1	-	-	-	-	-
CNCCc1ccc(OC)c(OC)c1	.	-	-	51	-
CC1=NN(c2ccccc2)C(=O)/C1=C/c1c(O)[nH]c(=O)[nH]c1=O	-	-	1.4	-	-
OC(CNCCc1c[nH]c2ccccc12)C(F)(F)F (stereo unspecified)	.	-	.	-	-
C[N+](C)(C)CC#CCN1CCCC1=O	-	-	-	-	73
OC(CCNCCc1c[nH]c2ccccc12)C(F)(F)Cl (stereo unspecified)	.	-	44	-	-
CNC(=O)Oc1cc2c(cc1C(C)(C)C)CCC2	-	-	44	-	-
CCOP(=O)(OCC)c1cccc(OP(=O)(c2cccc([N+](=O)[O-])c2)c2cccc([N+](=O)[O-])c2)c1	.	-	-	-	.
CCCC#Cc1ccc([C@@H]2[C@@H](CO)N3CCCCN(C(=O)Cc4ccccn4)C[C@@H]23)cc1	-	-	-	-	-
Cc1cccc(C)c1OP(N)(=O)Oc1c(C)cccc1C	-	-	-	-	-
COC(=O)C1=C(c2c(C)noc2C)C[C@@H]2CC[C@H]1N2C(=O)NC1CCCCC1	-	-	-	48	-

From PubChem
